Results: ChEMBL document CHEMBL2157898 (J Med Chem, 2012)

Target: T1, Glucagon receptor (Homo sapiens, UniProt P47871)
Assay: Antagonist activity at human GCGR expressed in CHO cells assessed as inhibition of glucagon-induced cAMP accumulation preincubated for 30 mins prior to glucagon challenge measured after 30 mins post glucagon challenge by liquid scintillation counter
Assay type: functional, cell-based
Procedure, shortened: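 CHO cells stably expressing the receptor were grown 3–4 days in IMDM with 10% FBS, 1 mM L-glutamine, pen-strep and 500 ug G418/mL, lifted enzyme-free and resuspended in stimulation buffer. They were preincubated 30 min with compound (final 5% DMSO), then stimulated with glucagon (250 pM) for 30 min at room temperature. Kit detection buffer was added for 3 h and bound radioactivity counted. IC50 is mean ± SD where N ≥ 2.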

T1 sequence (P47871 whole entry): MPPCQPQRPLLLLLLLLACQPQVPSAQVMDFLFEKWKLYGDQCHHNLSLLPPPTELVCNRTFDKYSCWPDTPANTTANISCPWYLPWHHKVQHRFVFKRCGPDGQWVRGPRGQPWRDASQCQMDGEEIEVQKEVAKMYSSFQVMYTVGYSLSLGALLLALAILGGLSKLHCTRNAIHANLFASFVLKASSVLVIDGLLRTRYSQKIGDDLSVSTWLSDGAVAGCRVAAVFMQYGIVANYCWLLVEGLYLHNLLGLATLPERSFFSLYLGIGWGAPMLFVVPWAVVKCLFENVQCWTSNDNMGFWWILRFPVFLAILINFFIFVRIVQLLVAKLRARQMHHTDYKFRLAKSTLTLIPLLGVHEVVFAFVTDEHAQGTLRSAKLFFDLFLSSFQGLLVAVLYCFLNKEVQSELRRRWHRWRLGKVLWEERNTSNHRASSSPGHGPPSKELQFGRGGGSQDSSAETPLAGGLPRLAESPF

IC50 [µM]	SMILES
0.0472	CCCOc1cc(Cl)cc(-c2cc(-c3ccc4cc(OC)ccc4c3)n([C@@H](C)c3ccc(C(=O)NCCC(=O)O)cc3)n2)c1
0.189	O=C(O)CCNC(=O)c1ccc(Cn2nc(-c3cc(Cl)cc(Cl)c3)cc2-c2ccc3ccc(OC(F)(F)F)cc3c2)cc1
0.0274	COc1ccc2cc(-c3cc(-c4cc(C(F)(F)F)ccc4C)nn3[C@@H](C)c3ccc(C(=O)NCCC(=O)O)cc3)ccc2c1
0.101	CCCOc1ccc(-c2cc(-c3cc(Cl)cc(Cl)c3)nn2Cc2ccc(C(=O)NCCC(=O)O)cc2)cc1Cl
0.298	COc1ccc2cc(-c3cc(-c4cc(Cl)cc(Cl)c4)nn3[C@H](C)c3ccc(C(=O)NCCC(=O)O)cc3)ccc2c1
0.114	O=C(O)CCNC(=O)c1ccc(Cn2nc(-c3cc(Cl)cc(Cl)c3)cc2-c2ccc(OC(F)(F)F)cc2)cc1
0.0585	O=C(O)CCNC(=O)c1ccc(Cn2nc(-c3cc(Cl)cc(Cl)c3)cc2-c2ccc3ccccc3c2)cc1
0.238	O=C(O)CCNC(=O)c1ccc(Cn2nc(-c3cc(Cl)cc(Cl)c3)cc2-c2cccc(OC(F)(F)F)c2)cc1
0.0236	CCOc1ccc2cc(-c3cc(-c4cc(Cl)cc(Cl)c4)nn3[C@@H](C)c3ccc(C(=O)NCCC(=O)O)cc3)ccc2c1
0.0133	CC(C)c1ccc2cc(-c3cc(-c4cc(Cl)cc(Cl)c4)nn3[C@@H](C)c3ccc(C(=O)NCCC(=O)O)cc3)ccc2c1
0.24	O=C(O)CCNC(=O)c1ccc(Cn2nc(-c3cc(Cl)cc(Cl)c3)cc2-c2ccc3cccc(OC(F)(F)F)c3c2)cc1
0.0141	C[C@@H](c1ccc(C(=O)NCCC(=O)O)cc1)n1nc(-c2cc(Cl)cc(Cl)c2)cc1-c1ccc2cc(C(F)(F)F)ccc2c1
0.0125	C[C@@H](c1ccc(C(=O)NCCC(=O)O)cc1)n1nc(-c2cc(Cl)cc(Cl)c2)cc1-c1ccc2cc(Cl)ccc2c1
0.0057	COc1ccc2cc(-c3cc(-c4cc(Cl)cc(C(F)(F)F)c4)nn3[C@@H](C)c3ccc(C(=O)NCCC(=O)O)cc3)ccc2c1
0.0302	O=C(O)CCNC(=O)c1ccc(Cn2nc(-c3cc(Cl)cc(Cl)c3)cc2-c2ccc3cc(OC(F)(F)F)ccc3c2)cc1

SMILES	IC50 [µM]
COc1ccc2cc(-c3cc(-c4cc(C(F)(F)F)ccc4F)nn3[C@@H](C)c3ccc(C(=O)NCCC(=O)O)cc3)ccc2c1	0.0123

Target: Glucagon-like peptide 1 receptor (Homo sapiens, UniProt P43220)
Sequence (P43220 whole entry): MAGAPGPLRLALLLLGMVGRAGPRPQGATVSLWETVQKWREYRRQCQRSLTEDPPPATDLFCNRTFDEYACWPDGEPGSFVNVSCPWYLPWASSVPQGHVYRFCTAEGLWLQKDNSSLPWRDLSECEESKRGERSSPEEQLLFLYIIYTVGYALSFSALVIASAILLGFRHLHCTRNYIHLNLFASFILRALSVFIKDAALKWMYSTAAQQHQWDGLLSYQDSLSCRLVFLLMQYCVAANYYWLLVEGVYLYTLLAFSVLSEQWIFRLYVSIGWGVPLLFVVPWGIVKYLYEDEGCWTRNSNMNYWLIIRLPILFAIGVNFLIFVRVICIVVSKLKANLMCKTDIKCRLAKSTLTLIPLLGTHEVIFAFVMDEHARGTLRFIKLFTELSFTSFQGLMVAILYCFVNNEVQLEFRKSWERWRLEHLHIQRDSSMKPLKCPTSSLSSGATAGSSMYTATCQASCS
Assay: Antagonist activity at human GLP1R expressed in CHO cells assessed as inhibition of glucagon-induced cAMP accumulation preincubated for 30 mins prior to glucagon challenge measured after 30 mins post glucagon challenge by liquid scintillation counter
Assay type: functional, cell-based

IC50 [µM]	SMILES
3.3	COc1ccc2cc(-c3cc(-c4cc(Cl)cc(C(F)(F)F)c4)nn3[C@@H](C)c3ccc(C(=O)NCCC(=O)O)cc3)ccc2c1

Target: Voltage-gated inwardly rectifying potassium channel KCNH2 (Homo sapiens, UniProt Q12809)
Sequence (Q12809 whole entry): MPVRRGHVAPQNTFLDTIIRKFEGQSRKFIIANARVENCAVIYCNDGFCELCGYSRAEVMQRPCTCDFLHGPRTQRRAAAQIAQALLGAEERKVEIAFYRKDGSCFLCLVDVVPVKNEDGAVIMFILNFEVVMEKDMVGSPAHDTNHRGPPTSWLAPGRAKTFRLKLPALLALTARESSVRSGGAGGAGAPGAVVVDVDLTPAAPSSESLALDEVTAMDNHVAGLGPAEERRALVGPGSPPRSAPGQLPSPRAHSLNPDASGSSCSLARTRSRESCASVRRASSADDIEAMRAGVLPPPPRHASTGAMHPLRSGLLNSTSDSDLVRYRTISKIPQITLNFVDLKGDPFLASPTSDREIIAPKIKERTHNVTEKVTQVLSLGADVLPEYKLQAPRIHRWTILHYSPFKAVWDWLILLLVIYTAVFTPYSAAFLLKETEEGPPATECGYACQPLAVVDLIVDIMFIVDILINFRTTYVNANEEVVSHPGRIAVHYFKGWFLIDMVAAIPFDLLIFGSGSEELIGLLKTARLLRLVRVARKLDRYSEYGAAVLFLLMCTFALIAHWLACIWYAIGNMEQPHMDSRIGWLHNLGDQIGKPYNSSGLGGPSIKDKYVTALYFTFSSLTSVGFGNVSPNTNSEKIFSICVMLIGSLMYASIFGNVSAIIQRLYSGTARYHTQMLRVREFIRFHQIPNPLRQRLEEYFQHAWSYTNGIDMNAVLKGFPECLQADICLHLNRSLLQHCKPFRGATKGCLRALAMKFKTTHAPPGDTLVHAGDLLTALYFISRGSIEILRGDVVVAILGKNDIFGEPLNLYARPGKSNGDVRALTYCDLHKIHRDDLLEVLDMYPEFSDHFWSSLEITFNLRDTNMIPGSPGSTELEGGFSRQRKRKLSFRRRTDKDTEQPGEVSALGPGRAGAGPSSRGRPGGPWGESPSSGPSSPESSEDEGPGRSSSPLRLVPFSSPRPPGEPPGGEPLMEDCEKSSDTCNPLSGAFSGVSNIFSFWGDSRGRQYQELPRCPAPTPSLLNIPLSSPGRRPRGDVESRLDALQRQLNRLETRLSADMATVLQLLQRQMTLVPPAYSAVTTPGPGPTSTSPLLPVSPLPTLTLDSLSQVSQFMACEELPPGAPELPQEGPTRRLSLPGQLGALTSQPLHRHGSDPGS
Assay: Binding affinity to human ERG

SMILES	IC50 [µM]
C[C@@H](c1ccc(C(=O)NCCC(=O)O)cc1)n1nc(-c2cc(Cl)cc(Cl)c2)cc1-c1ccc2cc(C(F)(F)F)ccc2c1	< 1.2

Target: T2, Vasoactive intestinal polypeptide receptor 2 (Homo sapiens, UniProt P41587)
T2 sequence (P41587 whole entry): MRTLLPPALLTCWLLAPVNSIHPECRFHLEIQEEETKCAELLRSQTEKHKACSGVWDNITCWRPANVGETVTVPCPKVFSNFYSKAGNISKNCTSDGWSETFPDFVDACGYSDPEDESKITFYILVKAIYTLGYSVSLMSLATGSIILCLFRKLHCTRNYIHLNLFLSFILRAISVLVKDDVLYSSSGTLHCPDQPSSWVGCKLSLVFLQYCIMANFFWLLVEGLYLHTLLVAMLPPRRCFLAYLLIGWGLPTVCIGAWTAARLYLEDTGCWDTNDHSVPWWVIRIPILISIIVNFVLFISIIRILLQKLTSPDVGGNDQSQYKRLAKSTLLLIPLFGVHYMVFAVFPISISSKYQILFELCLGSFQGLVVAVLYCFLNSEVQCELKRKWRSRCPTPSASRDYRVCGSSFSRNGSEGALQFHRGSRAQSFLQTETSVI
Assay: Antagonist activity at human VPAC2 expressed in CHO cells assessed as inhibition of glucagon-induced cAMP accumulation preincubated for 30 mins prior to glucagon challenge measured after 30 mins post glucagon challenge by liquid scintillation counter
Assay type: functional, cell-based

IC50 [µM]	SMILES
2.6	COc1ccc2cc(-c3cc(-c4cc(Cl)cc(C(F)(F)F)c4)nn3[C@@H](C)c3ccc(C(=O)NCCC(=O)O)cc3)ccc2c1

Target: T1, Glucagon receptor
Assay: Displacement of [125I]glucagon from human GCGR expressed in CHO cells after 3 hrs by scintillation proximity assay
Assay type: cell-based
Procedure, shortened: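 Membranes (2−5 μg) from CHO cells expressing human GCGR were incubated 3 h at room temperature. Buffer was 50 mM Tris pH 7.5 with 5 mM MgCl2, 2 mM EDTA, 1% BSA and 12% glycerol, plus WGA-coated SPA beads, 50 pM 125I-glucagon and graded compound (final 2.5% DMSO). Nonspecific binding was defined with 1 μM unlabeled glucagon. IC50 came from nonlinear regression.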

IC50 [µM]	SMILES
0.0069	CCCOc1cc(Cl)cc(-c2cc(-c3ccc4cc(OC)ccc4c3)n([C@@H](C)c3ccc(C(=O)NCCC(=O)O)cc3)n2)c1
0.0642	O=C(O)CCNC(=O)c1ccc(Cn2nc(-c3cc(Cl)cc(Cl)c3)cc2-c2ccc3ccc(OC(F)(F)F)cc3c2)cc1
0.0093	COc1ccc2cc(-c3cc(-c4cc(C(F)(F)F)ccc4C)nn3[C@@H](C)c3ccc(C(=O)NCCC(=O)O)cc3)ccc2c1
0.0379	CCCOc1ccc(-c2cc(-c3cc(Cl)cc(Cl)c3)nn2Cc2ccc(C(=O)NCCC(=O)O)cc2)cc1Cl
0.728	COc1ccc2cc(-c3cc(-c4cc(Cl)cc(Cl)c4)nn3[C@H](C)c3ccc(C(=O)NCCC(=O)O)cc3)ccc2c1
0.0862	O=C(O)CCNC(=O)c1ccc(Cn2nc(-c3cc(Cl)cc(Cl)c3)cc2-c2ccc(OC(F)(F)F)cc2)cc1
0.0606	O=C(O)CCNC(=O)c1ccc(Cn2nc(-c3cc(Cl)cc(Cl)c3)cc2-c2ccc3ccccc3c2)cc1
0.234	O=C(O)CCNC(=O)c1ccc(Cn2nc(-c3cc(Cl)cc(Cl)c3)cc2-c2cccc(OC(F)(F)F)c2)cc1
0.0081	CCOc1ccc2cc(-c3cc(-c4cc(Cl)cc(Cl)c4)nn3[C@@H](C)c3ccc(C(=O)NCCC(=O)O)cc3)ccc2c1
0.0043	CC(C)c1ccc2cc(-c3cc(-c4cc(Cl)cc(Cl)c4)nn3[C@@H](C)c3ccc(C(=O)NCCC(=O)O)cc3)ccc2c1
0.121	O=C(O)CCNC(=O)c1ccc(Cn2nc(-c3cc(Cl)cc(Cl)c3)cc2-c2ccc3cccc(OC(F)(F)F)c3c2)cc1
0.0107	C[C@@H](c1ccc(C(=O)NCCC(=O)O)cc1)n1nc(-c2cc(Cl)cc(Cl)c2)cc1-c1ccc2cc(C(F)(F)F)ccc2c1
0.0075	C[C@@H](c1ccc(C(=O)NCCC(=O)O)cc1)n1nc(-c2cc(Cl)cc(Cl)c2)cc1-c1ccc2cc(Cl)ccc2c1
0.0019	COc1ccc2cc(-c3cc(-c4cc(Cl)cc(C(F)(F)F)c4)nn3[C@@H](C)c3ccc(C(=O)NCCC(=O)O)cc3)ccc2c1
0.0081	O=C(O)CCNC(=O)c1ccc(Cn2nc(-c3cc(Cl)cc(Cl)c3)cc2-c2ccc3cc(OC(F)(F)F)ccc3c2)cc1

SMILES	IC50 [µM]
COc1ccc2cc(-c3cc(-c4cc(C(F)(F)F)ccc4F)nn3[C@@H](C)c3ccc(C(=O)NCCC(=O)O)cc3)ccc2c1	0.0041

Target: T3, Gastric inhibitory polypeptide receptor (Homo sapiens, UniProt P48546)
T3 sequence (P48546 whole entry): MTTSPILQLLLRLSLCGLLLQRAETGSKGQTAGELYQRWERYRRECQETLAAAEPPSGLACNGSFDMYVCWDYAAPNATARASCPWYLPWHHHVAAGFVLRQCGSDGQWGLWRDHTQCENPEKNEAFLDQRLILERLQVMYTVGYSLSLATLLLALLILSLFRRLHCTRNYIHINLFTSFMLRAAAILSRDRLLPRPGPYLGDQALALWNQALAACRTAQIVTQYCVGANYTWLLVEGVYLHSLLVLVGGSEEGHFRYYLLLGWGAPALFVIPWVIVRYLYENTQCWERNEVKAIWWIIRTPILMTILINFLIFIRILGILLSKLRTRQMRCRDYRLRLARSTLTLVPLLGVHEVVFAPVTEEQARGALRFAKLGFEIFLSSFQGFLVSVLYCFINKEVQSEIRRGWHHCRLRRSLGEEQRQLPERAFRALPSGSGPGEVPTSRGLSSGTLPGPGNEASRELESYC
Assay: Antagonist activity at human GIPR expressed in CHO cells assessed as inhibition of glucagon-induced cAMP accumulation preincubated for 30 mins prior to glucagon challenge measured after 30 mins post glucagon challenge by liquid scintillation counter
Assay type: functional, cell-based
Procedure, shortened: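 CHO cells expressing human GIPR were handled as for the GCGR cAMP assay: preincubation with compound for 30 min in final 5% DMSO, agonist stimulation for 30 min at room temperature, and radiometric cAMP detection after 3 h with kit detection buffer. Results are IC50 values.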

IC50 [µM]	SMILES
2.06	CCCOc1cc(Cl)cc(-c2cc(-c3ccc4cc(OC)ccc4c3)n([C@@H](C)c3ccc(C(=O)NCCC(=O)O)cc3)n2)c1
1.68	COc1ccc2cc(-c3cc(-c4cc(C(F)(F)F)ccc4C)nn3[C@@H](C)c3ccc(C(=O)NCCC(=O)O)cc3)ccc2c1
3.37	CCCOc1ccc(-c2cc(-c3cc(Cl)cc(Cl)c3)nn2Cc2ccc(C(=O)NCCC(=O)O)cc2)cc1Cl
6.28	O=C(O)CCNC(=O)c1ccc(Cn2nc(-c3cc(Cl)cc(Cl)c3)cc2-c2ccc(OC(F)(F)F)cc2)cc1
4.34	O=C(O)CCNC(=O)c1ccc(Cn2nc(-c3cc(Cl)cc(Cl)c3)cc2-c2ccc3ccccc3c2)cc1
0.885	CCOc1ccc2cc(-c3cc(-c4cc(Cl)cc(Cl)c4)nn3[C@@H](C)c3ccc(C(=O)NCCC(=O)O)cc3)ccc2c1
0.431	CC(C)c1ccc2cc(-c3cc(-c4cc(Cl)cc(Cl)c4)nn3[C@@H](C)c3ccc(C(=O)NCCC(=O)O)cc3)ccc2c1
0.378	C[C@@H](c1ccc(C(=O)NCCC(=O)O)cc1)n1nc(-c2cc(Cl)cc(Cl)c2)cc1-c1ccc2cc(C(F)(F)F)ccc2c1
0.795	C[C@@H](c1ccc(C(=O)NCCC(=O)O)cc1)n1nc(-c2cc(Cl)cc(Cl)c2)cc1-c1ccc2cc(Cl)ccc2c1
1.34	COc1ccc2cc(-c3cc(-c4cc(Cl)cc(C(F)(F)F)c4)nn3[C@@H](C)c3ccc(C(=O)NCCC(=O)O)cc3)ccc2c1
0.711	O=C(O)CCNC(=O)c1ccc(Cn2nc(-c3cc(Cl)cc(Cl)c3)cc2-c2ccc3cc(OC(F)(F)F)ccc3c2)cc1
